How the values were obtained:
Type in all cases: functional
[1] = tested on: SF-295; assay: Growth inhibition of human SF295 cells assessed tumor cell growth at 10^-5 M; parameters: scale not given: the % may be the effect or the level left
Method in brief: (§1)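 NCI 60-human-tumor-cell-line panel screen. Each compound was tested at a single concentration of 10^-5 M, and percent growth of tumor cells was recorded for each cell line. Growth inhibition was expressed from these percent-growth values.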

[2] = tested on: BT-549; assay: Growth inhibition of human BT549 cells assessed tumor cell growth at 10^-5 M; parameters: scale not given: the % may be the effect or the level left; method in brief: as §1
[3] = tested on: UACC-257; assay: Growth inhibition of human UACC257 cells assessed tumor cell growth at 10^-5 M; parameters: scale not given: the % may be the effect or the level left
Method in brief: (§2)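 Single-dose screen at 10^-5 M across the 60 human tumor cell line panel, run to NCI standards. The value is the percent growth of each cell line in the presence of compound. Compounds active at this dose moved on to five-concentration testing (10^-4 to 10^-8 M).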

[4] = tested on: Malme-3M; assay: Growth inhibition of human MALME-3M cells assessed tumor cell growth at 10^-5 M; parameters: scale not given: the % may be the effect or the level left; method in brief: as §1
[5] = tested on: PC-3; assay: Growth inhibition of human PC3 cells assessed tumor cell growth at 10^-5 M; parameters: scale not given: the % may be the effect or the level left; method in brief: as §1
[6] = tested on: T47D; assay: Growth inhibition of human T47D cells
[7] = tested on: HCC 2998; assay: Growth inhibition of human HCC2998 cells assessed tumor cell growth at 10^-5 M; parameters: scale not given: the % may be the effect or the level left; method in brief: as §1
[8] = tested on: DU-145; assay: Growth inhibition of human DU145 cells assessed tumor cell growth at 10^-5 M; parameters: scale not given: the % may be the effect or the level left; method in brief: as §1
[9] = tested on: SK-MEL-28; assay: Growth inhibition of human SK-MEL-28 cells assessed tumor cell growth at 10^-5 M; parameters: scale not given: the % may be the effect or the level left; method in brief: as §1
[10] = Growth inhibition of human Hs 578T cells
[11] = tested on: HL-60(TB); assay: Growth inhibition of human HL-60(TB) cells
[12] = tested on: HOP-62; assay: Growth inhibition of human HOP62 cells assessed tumor cell growth at 10^-5 M; parameters: scale not given: the % may be the effect or the level left; method in brief: as §1
[13] = tested on: RXF 393; assay: Growth inhibition of human RXF393 cells assessed tumor cell growth at 10^-5 M; parameters: scale not given: the % may be the effect or the level left; method in brief: as §1
[14] = tested on: SF-539; assay: Growth inhibition of human SF539 cells
[15] = tested on: MOLT-4; assay: Growth inhibition of human MOLT4 cells assessed tumor cell growth at 10^-5 M; parameters: scale not given: the % may be the effect or the level left; method in brief: as §1
[16] = tested on: UACC-257; assay: Growth inhibition of human UACC257 cells
[17] = tested on: SR; assay: Growth inhibition of human SR cells assessed tumor cell growth at 10^-5 M; parameters: scale not given: the % may be the effect or the level left; method in brief: as §2
[18] = tested on: SF-268; assay: Growth inhibition of human SF268 cells
[19] = tested on: UO-31; assay: Growth inhibition of human UO31 cells
[20] = tested on: HL-60(TB); assay: Growth inhibition of human HL-60(TB) cells assessed tumor cell growth at 10^-5 M; parameters: scale not given: the % may be the effect or the level left
Method in brief: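 HL-60(TB), part of the 60-line panel, tested at a single concentration of 10^-5 M. The read-out is percent tumor cell growth relative to untreated growth.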

[21] = tested on: IGROV-1; assay: Growth inhibition of human IGROV1 cells
Method in brief: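 Follow-up panel testing at five concentrations (10^-4, 10^-5, 10^-6, 10^-7 and 10^-8 M) across the 60 human tumor cell lines. GI50 was obtained for each line from the concentration-response data, with the panel average GI50 also reported.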

[22] = tested on: 786-0; assay: Growth inhibition of human 786-0 cells
[23] = tested on: SW-620; assay: Growth inhibition of human SW620 cells
[24] = tested on: A549; assay: Growth inhibition of human A549 cells
[25] = tested on: A498; assay: Growth inhibition of human A498 cells
[26] = tested on: NCI-H460; assay: Growth inhibition of human NCI-H460 cells
[27] = tested on: SNB-75; assay: Growth inhibition of human SNB75 cells assessed tumor cell growth at 10^-5 M; parameters: scale not given: the % may be the effect or the level left; method in brief: as §2
[28] = tested on: SNB-19; assay: Growth inhibition of human SNB19 cells
[29] = tested on: SF-268; assay: Growth inhibition of human SF268 cells assessed tumor cell growth at 10^-5 M; parameters: scale not given: the % may be the effect or the level left; method in brief: as §1
[30] = tested on: MDA-MB-435; assay: Growth inhibition of human MDA-MB-435 cells assessed tumor cell growth at 10^-5 M; parameters: scale not given: the % may be the effect or the level left; method in brief: as §1
[31] = tested on: COLO 205; assay: Growth inhibition of human COLO205 cells
[32] = Growth inhibition of human […] cells assessed tumor cell growth at 10^-5 M; parameters: scale not given: the % may be the effect or the level left; method in brief: as §1
[33] = tested on: HCT-15; assay: Growth inhibition of human HCT15 cells
[34] = tested on: IGROV-1; assay: Growth inhibition of human IGROV1 cells assessed tumor cell growth at 10^-5 M; parameters: scale not given: the % may be the effect or the level left; method in brief: as §1
[35] = tested on: UACC-62; assay: Growth inhibition of human UACC62 cells
[36] = tested on: K562; assay: Growth inhibition of human K562 cells
[37] = tested on: HT-29; assay: Growth inhibition of human HT-29 cells assessed tumor cell growth at 10^-5 M; parameters: scale not given: the % may be the effect or the level left; method in brief: as §1
[38] = tested on: CAKI-1; assay: Growth inhibition of human Caki1 cells
[39] = Growth inhibition of human RPMI8266 cells
[40] = tested on: Malme-3M; assay: Growth inhibition of human MALME-3M cells
[41] = tested on: CAKI-1; assay: Growth inhibition of human Caki1 cells assessed tumor cell growth at 10^-5 M; parameters: scale not given: the % may be the effect or the level left; method in brief: as §1
[42] = tested on: MOLT-4; assay: Growth inhibition of human MOLT4 cells
[43] = tested on: OVCAR-3; assay: Growth inhibition of human OVCAR3 cells
[44] = tested on: MDA-MB-231; assay: Growth inhibition of human MDA-MB-231 cells
[45] = tested on: U-251; assay: Growth inhibition of human U251 cells assessed tumor cell growth at 10^-5 M; parameters: scale not given: the % may be the effect or the level left; method in brief: as §2
[46] = tested on: OVCAR-5; assay: Growth inhibition of human OVCAR5 cells assessed tumor cell growth at 10^-5 M; parameters: scale not given: the % may be the effect or the level left; method in brief: as §1
[47] = tested on: TK-10; assay: Growth inhibition of human TK10 cells assessed tumor cell growth at 10^-5 M; parameters: scale not given: the % may be the effect or the level left; method in brief: as §2
[48] = tested on: SK-OV-3; assay: Growth inhibition of human SKOV3 cells assessed tumor cell growth at 10^-5 M; parameters: scale not given: the % may be the effect or the level left; method in brief: as §1
[49] = tested on: SF-539; assay: Growth inhibition of human SF539 cells assessed tumor cell growth at 10^-5 M; parameters: scale not given: the % may be the effect or the level left; method in brief: as §1
[50] = tested on: CCRF-CEM; assay: Growth inhibition of human CCRF-CEM cells assessed tumor cell growth at 10^-5 M; parameters: scale not given: the % may be the effect or the level left; method in brief: as §1
[51] = read-out: LC50 (the source's name)

CC1=NN(c2cccc(Cl)c2)C(=O)/C1=C\c1c(O)ccc2ccccc12
Activity [1]: 25.62%
Activity [2]: 90.21%
Activity [3]: 79.99%
Activity [4]: 58.97%
Activity [5]: 33.03%
GI50 [6]: > 100 µM
CC50 [6, 51]: > 100 µM
Activity [7]: -22.22%
Activity [8]: 35.43%
Activity [9]: 35.25%
GI50 [10]: 32.3 µM
CC50 [10, 51]: > 100 µM
GI50 [11]: > 100 µM
CC50 [11, 51]: > 100 µM
Activity [12]: -64.07%
Activity [13]: -76.85%
GI50 [14]: 0.01 µM
CC50 [14, 51]: > 100 µM
Activity [15]: 44.19%
GI50 [16]: > 100 µM
CC50 [16, 51]: > 100 µM
Activity [17]: 29.7%
GI50 [18]: 97.7 µM
CC50 [18, 51]: > 100 µM
GI50 [19]: > 100 µM
CC50 [19, 51]: > 100 µM
Activity [20]: 104.49%
GI50 [21]: 26.9 µM
CC50 [21, 51]: > 100 µM
GI50 [22]: 21.3 µM
CC50 [22, 51]: > 100 µM
GI50 [23]: > 100 µM
CC50 [23, 51]: > 100 µM
GI50 [24]: > 100 µM
CC50 [24, 51]: > 100 µM
GI50 [25]: > 100 µM
CC50 [25, 51]: > 100 µM
GI50 [26]: > 100 µM
CC50 [26, 51]: > 100 µM
Activity [27]: 10.3%
GI50 [28]: 45.7 µM
CC50 [28, 51]: > 100 µM
Activity [29]: 47.23%
Activity [30]: 20.68%
GI50 [31]: > 100 µM
LC50 [31]: > 100 µM
Activity [32]: 96.44%
GI50 [33]: > 100 µM
CC50 [33, 51]: > 100 µM
Activity [34]: 33.94%
GI50 [35]: 39.8 µM
CC50 [35, 51]: > 100 µM
GI50 [36]: 44.6 µM
CC50 [36, 51]: > 100 µM
Activity [37]: 13.48%
GI50 [38]: > 100 µM
CC50 [38, 51]: > 100 µM
GI50 [39]: > 100 µM
CC50 [39, 51]: > 100 µM
GI50 [40]: 29.5 µM
CC50 [40, 51]: > 100 µM
Activity [41]: 34.96%
GI50 [42]: > 100 µM
LC50 [42]: > 100 µM
GI50 [43]: 58.8 µM
CC50 [43, 51]: > 100 µM
GI50 [44]: 36.3 µM
CC50 [44, 51]: > 100 µM
Activity [45]: -10.7%
Activity [46]: 16.91%
Activity [47]: 17.23%
Activity [48]: 28.27%
Activity [49]: 72.26%
Activity [50]: 36.33%

— ChEMBL document CHEMBL1811814, “Synthesis and evaluation of indole, pyrazole, chromone and pyrimidine based conjugates for tumor growth inhibitory activities--development of highly efficacious cytotoxic agents” (Eur J Med Chem, 2010)
